Results published in ChEMBL document CHEMBL2424590, “4-[18F]Fluoro-m-hydroxyphenethylguanidine: a radiopharmaceutical for quantifying regional cardiac sympathetic nerve density with positron emission tomography” (J Med Chem, 2013).

What was measured:
Brain = experiment: Biodistribution in Sprague-Dawley rat brain at 20 to 120 uCi, iv after 120 mins by gamma counting analysis; assay type: ADME, organism-based; conditions: in vivo, 2 h
Outline: (§1)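 Sprague-Dawley rats (280–330 g), 2 male and 2 female per time point (5, 30, 60, 120 min), under light isoflurane, received a tail-vein bolus of 20–120 μCi tracer in 0.05–0.10 mL isotonic 60 mM sodium phosphate, pH 5.4. Tissues were weighed and gamma-counted. Decay-corrected dpm/g was normalized to injected dpm per kg body weight (%ID·kg/g).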

Muscle tissue [1] = experiment: Biodistribution in Sprague-Dawley rat muscle at 20 to 120 uCi, iv after 60 mins by gamma counting analysis; assay type: ADME, organism-based; conditions: in vivo, 1 h; outline: as §1
Rattus norvegicus [2] = experiment: Biodistribution in Sprague-Dawley rat stomach at 20 to 120 uCi, iv after 60 mins by gamma counting analysis; assay type: ADME, organism-based; conditions: in vivo, 1 h
Outline: (§2)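 Male and female rats (2 per sex per time point, 280–330 g) under light isoflurane given tail-vein bolus of 20–120 μCi tracer in 0.05–0.10 mL isotonic 60 mM sodium phosphate, pH 5.4. Tissues sampled at 5, 30, 60 or 120 min, weighed and gamma-counted. Decay-corrected dpm per gram normalised to injected dpm and body weight, given as %ID·kg/g.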

Kidney [3] = experiment: Biodistribution in Sprague-Dawley rat kidney at 20 to 120 uCi, iv after 60 mins by gamma counting analysis; assay type: ADME, organism-based; conditions: in vivo, 1 h; outline: as §1
Rattus norvegicus [4] = experiment: Biodistribution in Sprague-Dawley rat eyeballs at 20 to 120 uCi, iv after 60 mins by gamma counting analysis; assay type: ADME, organism-based, Eyeball of camera-type eye; conditions: in vivo, 1 h; outline: as §1
Blood [5] = experiment: Biodistribution in Sprague-Dawley rat blood at 20 to 120 uCi, iv after 30 mins by gamma counting analysis; assay type: ADME, organism-based; conditions: in vivo, 0.5 h; outline: as §1
Muscle tissue [6] = experiment: Biodistribution in Sprague-Dawley rat muscle at 20 to 120 uCi, iv after 30 mins by gamma counting analysis; assay type: ADME, organism-based; conditions: in vivo, 0.5 h; outline: as §1
Kidney [7] = experiment: Biodistribution in Sprague-Dawley rat kidney at 20 to 120 uCi, iv after 30 mins by gamma counting analysis; assay type: ADME, organism-based; conditions: in vivo, 0.5 h; outline: as §1
Liver [8] = experiment: Biodistribution in Sprague-Dawley rat liver at 20 to 120 uCi, iv after 30 mins by gamma counting analysis; assay type: ADME, organism-based; conditions: in vivo, 0.5 h; outline: as §1
Muscle tissue [9] = experiment: Biodistribution in Sprague-Dawley rat muscle at 20 to 120 uCi, iv after 5 mins by gamma counting analysis; assay type: ADME, organism-based; conditions: in vivo; outline: as §1
Ovary = experiment: Biodistribution in Sprague-Dawley rat ovary at 20 to 120 uCi, iv after 5 mins by gamma counting analysis; assay type: ADME, organism-based, Female gonad; conditions: in vivo
Outline: as §1, with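 “g)” for “g), 2 male and 2 female per time point (5, 30, 60, 120 min),”, “isoflurane” for “isoflurane,”, “Sampling was at 5, 30, 60 or 120 min. […]” for “Tissues”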

Rattus norvegicus [10] = experiment: Biodistribution in Sprague-Dawley rat stomach at 20 to 120 uCi, iv after 5 mins by gamma counting analysis; assay type: ADME, organism-based; conditions: in vivo; outline: as §2
Liver [11] = experiment: Biodistribution in Sprague-Dawley rat liver at 20 to 120 uCi, iv after 5 mins by gamma counting analysis; assay type: ADME, organism-based; conditions: in vivo; outline: as §1
Nucleic Acid = experiment: Ratio of drug level in plasma to whole blood in rhesus macaque monkey at 5 to 6 mCi, iv by RP-HPLC analysis; assay type: ADME, organism-based, Macaca mulatta; conditions: in vivo
Outline: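 Venous monkey blood samples taken during PET were centrifuged 1 min at 12000 × g to separate plasma from RBCs. 0.1 mL aliquots of whole blood and plasma were gamma-counted, and decay-corrected counts gave Cp/Cwb for each sample. A pre-scan sample spiked with 0.1 mCi tracer was incubated 60–70 min at 37 °C and processed the same way.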

Plasma = experiment: Metabolic stability in rhesus macaque monkey plasma assessed as retention time of [18F]-2-fluoro-5-(2-guanidinoethyl)phenyl hydrogen sulfate at 5 to 6 mCi, iv by RP-HPLC analysis; assay type: ADME, organism-based, Macaca mulatta; conditions: in vivo
Outline: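 Six venous samples (1.5–2.0 mL; typically 1, 2, 4, 10, 30, 60 min) drawn during the monkey PET scan into heparin and centrifuged 1 min at 12000 × g. Plasma deproteinised with HClO₄ (final 0.4 N), spun, neutralised with KOH to pH 7.0–7.5 and filtered twice (0.22 μm). Analysed by reverse-phase HPLC (10% EtOH in 60 mM NaH₂PO₄, pH 5.4, 1.0 mL/min) with NaI(Tl) radiodetection. Decay-corrected intact fraction per sample; T1/2 is the time at which 50% of plasma activity is metabolite.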

[12] = Drug uptake in rhesus macaque monkey myocardium at 0.1 mCi after 10 to 30 mins by gamma counting analysis; assay type: ADME, Macaca mulatta; conditions: in vivo
[13] = Half life in Sprague-Dawley rat heart sympathetic neurons at 2 uCi/mL administered as infusion by gamma counting analysis; assay type: ADME, tissue-based; conditions: sympathetic neuron
Outline: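 Isolated working rat hearts perfused with 54 μM corticosterone in all perfusates to block uptake-2. Tracer infused at <10 nM total mass for 10 min to measure neuronal uptake rate (mL/min/g wet), then switched to normal perfusate to follow clearance over 2 h.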

Blood [14] = experiment: Drug uptake in rhesus macaque monkey whole blood at 0.1 mCi after 10 to 85 mins by gamma counting analysis; assay type: ADME, tissue-based, Macaca mulatta
[15] = Half life in rat urinary bladder at 0.5 mCi by PET analysis; conditions: in vivo

- Drug uptake (Brain): 0.001 %IDKg/g
- Drug uptake (Muscle tissue [1]): 0.016 % ID/g
- Drug uptake (Rattus norvegicus [2]): 0.115 %IDKg/g
- Drug uptake (Kidney [3]): 0.186 %IDKg/g
- Drug uptake (Rattus norvegicus [4]): 0.041 %IDKg/g
- Drug uptake (Blood [5]): 0.022 %ID·kg/g
- Drug uptake (Muscle tissue [6]): 0.025 %ID·kg/g
- Drug uptake (Kidney [7]): 0.183 %IDKg/g
- Drug uptake (Liver [8]): 0.406 %IDKg/g
- Drug uptake (Muscle tissue [9]): 0.019 % ID/g
- Drug uptake (Ovary): 0.194 %IDKg/g
- Drug uptake (Rattus norvegicus [10]): 0.116 %IDKg/g
- Drug uptake (Liver [11]): 0.477 %IDKg/g
- Ratio (Nucleic Acid): 1.25
- Retention_time (Plasma): 8.2 min
- SUV [12]: 1.2
- t1/2 [13]: > 24 h
- SUV (Blood [14]): 3.6
- t1/2 [15]: 0.2 h
SMILES: N=C(N)NCCc1ccc([18F])c(O)c1
